Results reported in ChEMBL document CHEMBL1938247, “Synthesis and evaluation of inhibitors of bacterial drug efflux pumps of the major facilitator superfamily” (2011).
In brackets after ≈: the same amount, converted by molar mass. Activity calls are given as the source filed them. The calls are words filed in the database; no cut-off is given here. Where a SMILES comes first, the peptide text is derived from it. [ ]: non-standard residue; d: D form. The star is where a group is joined. ξ: configuration not given here. ξhPhe = NC(CCc1ccccc1)C(=O)O; βNA = c1ccc2cc(N*)ccc2c1

Experiments:
Streptomyces coelicolor [1] = assay: Potentiation of chloramphenicol-induced antibacterial activity against Streptomyces coelicolor at 25 ug/mL after 48 hrs relative to control; format: functional
Outline: (§1)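 1 μL of a 10⁸ cfu/μL spore stock patched per plate; incubated at 30 °C. Strains: wild-type S. coelicolor, or PCR-targeted null mutants lacking cmlR1, cmlR2 or both. Reference efflux inhibitor MC-207,110 (Phe-Arg-β-naphthylamide) tested at the same 25 μg/mL.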

Streptomyces coelicolor [2] = assay: Antibacterial activity against Streptomyces coelicolor at 25 ug/mL after 48 hrs; format: functional, organism-based
Outline: (§2)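 Strains: wild-type S. coelicolor, or PCR-targeted null mutants lacking cmlR1, cmlR2 or both. Inhibitors HPLC-purified before testing; inhibitor alone at 25 μg/mL also checked for intrinsic toxicity.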

Streptomyces coelicolor [3] = assay: Antibacterial activity against Streptomyces coelicolor after 48 hrs; format: functional
Streptomyces coelicolor [4] = assay: Antibacterial activity against Streptomyces coelicolor overexpressing cmlR2 at 25 ug/mL after 48 hrs; format: functional, organism-based
Outline: (§3)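 Host strains were the cmlR1/cmlR2 double-null S. coelicolor carrying cmlR1 or cmlR2 under a strong constitutive promoter, selected for hygromycin resistance. Growth was checked on Difco nutrient agar containing 25 μg/mL test compound alone, with plates kept at 30 °C.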

Streptomyces coelicolor [5] = assay: Potentiation of chloramphenicol-induced antibacterial activity against Streptomyces coelicolor at 25 ug/mL after 48 hrs relative to MC-207,110; format: functional; outline: as §1
Streptomyces coelicolor [6] = assay: Inhibition of cmlR1 overexpressed in Streptomyces coelicolor assessed as potentiation of chloramphenicol-induced antibacterial activity measuring reduction in MIC of chloramphenicol at 25 ug/mL after 48 hrs relative to control
Outline: (§4)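 The cmlR1/cmlR2 double-null S. coelicolor strain was engineered to over-express cmlR1 or cmlR2 from a strong constitutive promoter. Spores (1 μL of a 10⁸ cfu/μL stock) were patched on Difco nutrient agar with 25 μg/mL inhibitor and varying chloramphenicol, then incubated at 30 °C. The chloramphenicol MIC (μg/mL) was read, and fold-potentiation was taken relative to the MIC without inhibitor.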

Streptomyces coelicolor [7] = assay: Potentiation of chloramphenicol-induced antibacterial activity against cmlR2-deficient Streptomyces coelicolor at 25 ug/mL after 48 hrs relative to control; format: functional; outline: as §1
Streptomyces coelicolor [8] = assay: Antibacterial activity against cmlR1-deficient Streptomyces coelicolor at 25 ug/mL after 48 hrs; format: functional, organism-based; outline: as §2
Streptomyces coelicolor [9] = assay: Antibacterial activity against Streptomyces coelicolor overexpressing cmlR1 at 25 ug/mL after 48 hrs; format: functional, organism-based; outline: as §3
Streptomyces coelicolor [10] = assay: Inhibition of cmlR2 overexpressed in Streptomyces coelicolor assessed as potentiation of chloramphenicol-induced antibacterial activity measuring reduction in MIC of chloramphenicol at 25 ug/mL after 48 hrs relative to control; outline: as §4
Streptomyces coelicolor [11] = assay: Potentiation of chloramphenicol-induced antibacterial activity against cmlR1-deficient Streptomyces coelicolor at 25 ug/mL after 48 hrs relative to control; format: functional; outline: as §1
Streptomyces coelicolor [12] = assay: Potentiation of chloramphenicol-induced antibacterial activity against cmlR1 and cmlR2-deficient Streptomyces coelicolor at 25 ug/mL after 48 hrs relative to control; format: functional; outline: as §1
Streptomyces coelicolor [13] = assay: Antibacterial activity against cmlR1 and cmlR2-deficient Streptomyces coelicolor at 25 ug/mL after 48 hrs; format: functional, organism-based; outline: as §2
Streptomyces coelicolor [14] = assay: Antibacterial activity against cmlR2-deficient Streptomyces coelicolor at 25 ug/mL after 48 hrs; format: functional, organism-based; outline: as §2

Compound | Activity (Streptomyces coelicolor [1]) | Activity (Streptomyces coelicolor [2]) | MIC (Streptomyces coelicolor [3]) [mg/L] | also measured
NCCC[C@@H](N)C(=O)NC(CCc1ccccc1)C(=O)NCc1ccccc1 (stereo partly drawn) | Active | inactive | – | –
NCCC[C@H](N)C(=O)NC(CCc1ccccc1)C(=O)Nc1cnc2ccccc2c1 (mixture of isomers) | – | inactive | > 40 | –
NCCC[C@@H](N)C(=O)NC(CCc1ccccc1)C(=O)Nc1cnc2ccccc2c1 (mixture of isomers) | – | inactive | > 40 | –
COc1ccc(C(NC(=O)[C@H](N)CCCN)C(=O)Nc2ccc3ccccc3c2)cc1 (stereo partly drawn) | Active | inactive | – | –
NCCC[C@H](N)C(=O)NC(CCc1ccccc1)C(=O)Nc1ccc2ccccc2c1 (mixture of isomers) | – | inactive | 10 | fold change (FC) (Streptomyces coelicolor [1]): 6.5
NCC(=O)NC(CCc1ccccc1)C(=O)Nc1ccc2ccccc2c1 (stereo not drawn) (H-Gly-[ξhPhe]-βNA) | Active | inactive | – | –
NCCC[C@@H](N)C(=O)OC(CCc1ccccc1)C(=O)Nc1ccc2ccccc2c1 (stereo partly drawn) | – | inactive | – | –
CC(C)(C)NC(=O)C(CCc1ccccc1)NC(=O)[C@H](N)CCCN (stereo partly drawn) | inactive | inactive | – | –
N=C(N)NCCC[C@H](NC(=O)[C@@H](N)Cc1ccccc1)C(=O)Nc1ccc2ccccc2c1 [PABETAN] (H-Phe-Arg-βNA) | – | inactive | 25 (≈ 56 µM) | fold change (FC) (Streptomyces coelicolor [1]): 2.6
NCCC[C@@H](N)C(=O)NC(CCc1ccccc1)C(=O)Nc1ccc2ccccc2c1 (mixture of isomers) | – | inactive | 10 | fold change (FC) (Streptomyces coelicolor [1]): 6.5
NCCCCC(=O)NC(CCc1ccccc1)C(=O)Nc1ccc2ccccc2c1 (stereo not drawn) | Active | inactive | – | –
NCCC[C@@H](N)C(=O)NC(C(=O)Nc1ccc2ccccc2c1)c1ccco1 (stereo partly drawn) | – | inactive | – | –
NCCC[C@H](N)C(=O)N[C@H](CCc1ccccc1)C(=O)Nc1ccc2ccccc2c1 | – | inactive | 9 (≈ 21.5 µM) | Activity (Streptomyces coelicolor [4]): inactive; fold change (FC) (Streptomyces coelicolor [1]): 7.2; fold change (FC) (Streptomyces coelicolor [5]): 3; fold change (FC) (Streptomyces coelicolor [6]): 3.5; fold change (FC) (Streptomyces coelicolor [7]): 2.4; Activity (Streptomyces coelicolor [8]): inactive; Activity (Streptomyces coelicolor [9]): inactive; fold change (FC) (Streptomyces coelicolor [10]): 7.3; fold change (FC) (Streptomyces coelicolor [11]): 3.3; fold change (FC) (Streptomyces coelicolor [12]): 1.8; Activity (Streptomyces coelicolor [13]): inactive; Activity (Streptomyces coelicolor [14]): inactive
CCCCNC(=O)C(CCc1ccccc1)NC(=O)[C@H](N)CCCN (stereo partly drawn) | inactive | inactive | – | –
NCCC[C@@H](N)C(=O)NC(C(=O)Nc1ccc2ccccc2c1)c1ccccc1 (stereo partly drawn) | Active | inactive | – | –
NCCC[C@H](N)C(=O)N[C@@H](CCc1ccccc1)C(=O)Nc1ccc2ccccc2c1 | – | inactive | 11 (≈ 26.3 µM) | fold change (FC) (Streptomyces coelicolor [1]): 5.9
NCCCCCC(=O)NC(CCc1ccccc1)C(=O)Nc1ccc2ccccc2c1 (stereo not drawn) | Active | inactive | – | –
NCCC[C@@H](N)C(=O)NC(CCc1ccccc1)C(=O)NC1CCCCC1 (stereo partly drawn) | inactive | inactive | – | –
NCCC[C@@H](N)C(=O)NC(C(=O)Nc1ccc2ccccc2c1)c1ccc([N+](=O)[O-])cc1 (stereo partly drawn) | Active | inactive | – | –
CN(C(=O)[C@H](N)CCCN)C(CCc1ccccc1)C(=O)Nc1ccc2ccccc2c1 (stereo partly drawn) | Active | inactive | – | –
CC(C)C(NC(=O)[C@H](N)CCCN)C(=O)Nc1ccc2ccccc2c1 (stereo partly drawn) | Active | inactive | – | –
NCCC(=O)NC(CCc1ccccc1)C(=O)Nc1ccc2ccccc2c1 (stereo not drawn) | Active | inactive | – | –
